Test results taken from ChEMBL document CHEMBL3045864, “Fungistatic activity of bicyclo[4.3.0]-γ-lactones” (J Agric Food Chem, 2011).
Values after ≈ are worked out from the molar mass of the structure shown.

Columns and labels:
Assay type in all cases: functional, organism-based
Fusarium oxysporum = test: Fungistatic activity against Fusarium oxysporum AM 13 assessed as effect on diameter of fungal growth zone
Summary of the method: (§1)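 Agar dilution growth-zone assay. Lactones in DMSO were mixed into sterilized potato dextrose agar (0.01 mL DMSO per 1 mL agar) at final concentrations of 50–300 μg/mL. A fungal mycelium plug was placed on the agar and grown at 27 °C and 60–80% relative humidity. Growth-zone diameters were measured once DMSO-only control colonies reached 5.5–6.0 cm. Inhibition = (1 − Da/Db) × 100%. IC50 was taken from four concentrations, each run in triplicate. DDAC served as reference.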

Fusarium culmorum = test: Fungistatic activity against Fusarium culmorum AM 282 assessed as effect on diameter of fungal growth zone; summary of the method: as §1
Penicillium citrinum = test: Fungistatic activity against Penicillium citrinum AM 354 assessed as effect on diameter of fungal growth zone; summary of the method: as §1
Fusarium tricinctum = test: Fungistatic activity against Fusarium tricinctum AM 16 assessed as effect on diameter of fungal growth zone; summary of the method: as §1
Aspergillus ochraceus = test: Fungistatic activity against Aspergillus ochraceus AM 456 assessed as effect on diameter of fungal growth zone; summary of the method: as §1
[1] = Fusarium oxysporum, AM 13, read-out: IC50
[2] = Fusarium culmorum, AM 282, read-out: IC50

For `O=C1OC[C@@H]2CC=CC[C@H]12`, the IC50 (Fusarium oxysporum; [1]) was 222 µg/mL (≈ 1610 µM) and the IC50 (Fusarium culmorum; [2]) was 171 µg/mL (≈ 1240 µM).

With `O=C1OC[C@@H]2C[C@@H]3O[C@@H]3C[C@H]12` the IC50 (Fusarium oxysporum; [1]) was 51.9 µg/mL (≈ 337 µM) and the IC50 (Fusarium culmorum; [2]) was 59.7 µg/mL (≈ 387 µM).

Compound `O=C1OC[C@@H]2C[C@@H](Br)[C@H](Br)C[C@H]12` has an IC50 (Fusarium oxysporum; [1]) of 47.5 µg/mL (≈ 159 µM) and an IC50 (Fusarium culmorum; [2]) of 90.5 µg/mL (≈ 304 µM).

In the case of `O=C1OC[C@@H]2CCCC[C@H]12`, the IC50 (Fusarium oxysporum; [1]) is reported as 261 µg/mL (≈ 1860 µM) and the IC50 (Fusarium culmorum; [2]) is reported as 169 µg/mL (≈ 1210 µM).

For `CC1(C)OC(=O)[C@@H]2CCCC[C@@H]21`, the IC50 (Fusarium oxysporum; [1]) was 162 µg/mL (≈ 965 µM) and the IC50 (Fusarium culmorum; [2]) was 121 µg/mL (≈ 717 µM).

In the case of `O=C1OC(=O)[C@@H]2CC=CC[C@H]12`, the IC50 (Penicillium citrinum) is reported as > 350 µg/mL, the IC50 (Fusarium tricinctum) is reported as 289 µg/mL (≈ 1900 µM) and the IC50 (Fusarium oxysporum; [1]) is reported as 220 µg/mL (≈ 1450 µM). It also gave an IC50 (Aspergillus ochraceus) of 287 µg/mL (≈ 1880 µM) and an IC50 (Fusarium culmorum; [2]) of 310 µg/mL (≈ 2040 µM).

With `O=C1OC[C@H]2CCC[C@H](Br)[C@@H]12` (racemic) the IC50 (Penicillium citrinum) was 282 µg/mL (≈ 1290 µM), the IC50 (Fusarium tricinctum) was 173 µg/mL (≈ 791 µM) and the IC50 (Fusarium oxysporum; [1]) was 184 µg/mL (≈ 840 µM). For the same compound, the IC50 (Aspergillus ochraceus) was 244 µg/mL (≈ 1120 µM) and the IC50 (Fusarium culmorum; [2]) was 133 µg/mL (≈ 608 µM).

`CC1(C)OC(=O)[C@@H]2CCCC[C@@H]21` (racemic) showed an IC50 (Penicillium citrinum) of 292 µg/mL (≈ 1730 µM), an IC50 (Fusarium tricinctum) of 213 µg/mL (≈ 1260 µM) and an IC50 (Fusarium oxysporum) of 179.1 µg/mL (≈ 1060 µM). The IC50 (Aspergillus ochraceus) was 160 µg/mL (≈ 949 µM) and the IC50 (Fusarium culmorum) was 134.5 µg/mL (≈ 799 µM).

For `O=C1OC[C@H]2CC=CC[C@@H]12` (racemic), the IC50 (Penicillium citrinum) was > 350 µg/mL, the IC50 (Fusarium tricinctum) was 221 µg/mL (≈ 1600 µM) and the IC50 (Fusarium oxysporum; [1]) was 282 µg/mL (≈ 2040 µM). For the same compound, the IC50 (Aspergillus ochraceus) was 171 µg/mL (≈ 1240 µM) and the IC50 (Fusarium culmorum; [2]) was 184 µg/mL (≈ 1330 µM).

With `O=C1OC[C@H]2C[C@H]3O[C@H]3C[C@@H]12` (racemic) the IC50 (Penicillium citrinum) was 312 µg/mL (≈ 2030 µM), the IC50 (Fusarium tricinctum) was 156 µg/mL (≈ 1020 µM) and the IC50 (Fusarium oxysporum; [1]) was 72.2 µg/mL (≈ 468 µM). For the same compound, the IC50 (Aspergillus ochraceus) was 141 µg/mL (≈ 915 µM) and the IC50 (Fusarium culmorum; [2]) was 90.4 µg/mL (≈ 586 µM).

`O=C1OC[C@H]2C[C@@H](Br)[C@H](Br)C[C@@H]12` (racemic) gave an IC50 (Penicillium citrinum) of 306 µg/mL (≈ 1030 µM), an IC50 (Fusarium tricinctum) of 110 µg/mL (≈ 371 µM) and an IC50 (Fusarium oxysporum; [1]) of 30.1 µg/mL (≈ 101 µM). The IC50 (Aspergillus ochraceus) was 219 µg/mL (≈ 735 µM) and the IC50 (Fusarium culmorum; [2]) was 81.5 µg/mL (≈ 274 µM).

Work on `O=C1OC[C@@H]2C[C@@H](Br)[C@H](O)C[C@H]12` (racemic) yielded an IC50 (Penicillium citrinum) of 292 µg/mL (≈ 1240 µM), an IC50 (Fusarium tricinctum) of 211 µg/mL (≈ 898 µM) and an IC50 (Fusarium oxysporum; [1]) of 141 µg/mL (≈ 600 µM). The IC50 (Aspergillus ochraceus) was 141 µg/mL (≈ 599 µM) and the IC50 (Fusarium culmorum; [2]) was 172 µg/mL (≈ 733 µM).

With `O=C1OC[C@H]2CCCC[C@@H]12` (racemic) the IC50 (Penicillium citrinum) was > 350 µg/mL, the IC50 (Fusarium tricinctum) was 222 µg/mL (≈ 1580 µM) and the IC50 (Fusarium oxysporum; [1]) was 314 µg/mL (≈ 2240 µM). The IC50 (Aspergillus ochraceus) was 187 µg/mL (≈ 1330 µM) and the IC50 (Fusarium culmorum; [2]) was 147 µg/mL (≈ 1050 µM).

For `CC1(C)OC(=O)[C@H]2CC=CC[C@H]21` (racemic), the IC50 (Penicillium citrinum) was 274 µg/mL (≈ 1650 µM), the IC50 (Fusarium tricinctum) was 205 µg/mL (≈ 1230 µM) and the IC50 (Fusarium oxysporum; [1]) was 188 µg/mL (≈ 1130 µM). It also gave an IC50 (Aspergillus ochraceus) of 159 µg/mL (≈ 958 µM) and an IC50 (Fusarium culmorum; [2]) of 183 µg/mL (≈ 1100 µM).

In the case of `CC1(C)OC(=O)[C@H]2C[C@H]3O[C@H]3C[C@H]21` (racemic), the IC50 (Penicillium citrinum) is reported as > 350 µg/mL, the IC50 (Fusarium tricinctum) is reported as 180 µg/mL (≈ 991 µM) and the IC50 (Fusarium oxysporum; [1]) is reported as 95.3 µg/mL (≈ 523 µM). It also gave an IC50 (Aspergillus ochraceus) of 142 µg/mL (≈ 780 µM) and an IC50 (Fusarium culmorum; [2]) of 142 µg/mL (≈ 777 µM).

Compound `CC1(C)OC(=O)[C@H]2C[C@@H](Br)[C@H](Br)C[C@H]21` (racemic) has an IC50 (Penicillium citrinum) of 255 µg/mL (≈ 782 µM), an IC50 (Fusarium tricinctum) of 191 µg/mL (≈ 586 µM) and an IC50 (Fusarium oxysporum; [1]) of 80.2 µg/mL (≈ 246 µM). It also gave an IC50 (Aspergillus ochraceus) of 121 µg/mL (≈ 371 µM) and an IC50 (Fusarium culmorum; [2]) of 155 µg/mL (≈ 474 µM).

For `CC1(C)OC(=O)[C@H]2C[C@@H](O)[C@H](Br)C[C@H]21` (racemic), the IC50 (Penicillium citrinum) was 212 µg/mL (≈ 806 µM), the IC50 (Fusarium tricinctum) was 162 µg/mL (≈ 617 µM) and the IC50 (Fusarium oxysporum; [1]) was 170 µg/mL (≈ 648 µM). It also gave an IC50 (Aspergillus ochraceus) of 220 µg/mL (≈ 838 µM) and an IC50 (Fusarium culmorum; [2]) of 166 µg/mL (≈ 632 µM).

In the case of `O=C1OCC2CCC(O)CC12` (racemic), the IC50 (Penicillium citrinum) is reported as > 350 µg/mL, the IC50 (Fusarium tricinctum) is reported as 161 µg/mL (≈ 1030 µM) and the IC50 (Fusarium oxysporum; [1]) is reported as 127 µg/mL (≈ 811 µM). It also gave an IC50 (Aspergillus ochraceus) of 212 µg/mL (≈ 1360 µM) and an IC50 (Fusarium culmorum; [2]) of 121 µg/mL (≈ 773 µM).

For `O=C1OC(=O)C2CCCCC12` (racemic), the IC50 (Penicillium citrinum) was > 350 µg/mL, the IC50 (Fusarium tricinctum) was 303 µg/mL (≈ 1960 µM) and the IC50 (Fusarium oxysporum; [1]) was 240 µg/mL (≈ 1560 µM). It also gave an IC50 (Aspergillus ochraceus) of 342 µg/mL (≈ 2220 µM) and an IC50 (Fusarium culmorum; [2]) of 292 µg/mL (≈ 1890 µM).

With `CCCCCCCCCC[N+](C)(C)CCCCCCCCCC.[Cl-]` [DIDECYLDIMETHYLAMMONIUM CHLORIDE] the IC50 (Penicillium citrinum) was 41.6 µg/mL, the IC50 (Fusarium tricinctum) was 27.9 µg/mL and the IC50 (Fusarium oxysporum; [1]) was 24.2 µg/mL. For the same compound, the IC50 (Aspergillus ochraceus) was 51.3 µg/mL and the IC50 (Fusarium culmorum; [2]) was 24.5 µg/mL.
